Data from ChEMBL document CHEMBL1128592, “Phenethylthiazolethiourea (PETT) compounds, a new class of HIV-1 reverse transcriptase inhibitors. 1. Synthesis and basic structure-activity relationship studies of PETT analogs” (J Med Chem, 1995).

What was measured:
[1] = Concentration which reduced the viability of the uninfected MT-4 cells to 50% compared to untreated control cells; conditions: MT4
[2] = target: Human immunodeficiency virus type 1 reverse transcriptase (Human immunodeficiency virus 1, UniProt Q72547); assay: Inhibition of HIV-1 reverse transcriptase using rCdG as template and dGTP as substrate
[3] = target: Human immunodeficiency virus type 1 reverse transcriptase (Human immunodeficiency virus 1) (UniProt Q72547); assay: Concentration which reduced the cytopathic effect of HIV-1 in MT-4 infected cells; type: functional, cell-based
How it was run: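 MT4 cells at 2 × 10⁵ cells/mL in RPMI 1640 with 10% FCS, penicillin and streptomycin (2 × 10⁴ cells/well). Compounds added from DMSO stocks diluted in medium (final DMSO ≤1%), then HIV-1 IIIB at 10 TCID₅₀/well. After 6 days in CO₂, surviving cells read by XTT. ED₅₀ is the concentration reducing virus cytopathic effect, mean of at least two experiments.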

`Oc1ccccc1CCNC(=S)Nc1nccs1` showed a CD50 [1] of 100 µM, an IC50 [2] of 1100 nM and an ED50 [3] of 4000 nM.

Molecule `S=C(NCCc1ccccc1)Nc1ccccn1` has an IC50 [2] of 20 nM and an ED50 [3] of 200 nM.

`Cc1ccccc1CCNC(=S)Nc1nccs1` gave a CD50 [1] of 72 µM, an IC50 [2] of 80 nM and an ED50 [3] of 950 nM.

Molecule `Fc1cccc(F)c1CC/N=C(\S)Nc1ccc(Br)cn1` has a CD50 [1] of 67 µM and an ED50 [3] of 10 nM.

For `CCOC(=O)c1csc(NC(=S)NCCc2ccccc2)n1`, the CD50 [1] was 60 µM, the IC50 [2] was 200 nM and the ED50 [3] was 500 nM.

`CCc1cc(NCc2nc3c(Cl)ccc(Cl)c3o2)c(O)nc1C` [L-697661] showed a CD50 [1] of 114 µM, an IC50 [2] of 100 nM and an ED50 [3] of 65 nM.

For `COc1ccc(Br)cc1CCNC(=S)Nc1nccs1`, the CD50 [1] was 94 µM, the IC50 [2] was 30 nM and the ED50 [3] was 50 nM.

`O=[N+]([O-])c1ccccc1CCNC(=S)Nc1nccs1` gave a CD50 [1] of 123 µM, an IC50 [2] of 150 nM and an ED50 [3] of 1100 nM.

Molecule `CCOc1cccc(CCNC(=S)Nc2nccs2)c1` has a CD50 [1] of 91 µM, an IC50 [2] of 60 nM and an ED50 [3] of 150 nM.

Molecule `CC(C/N=C(\S)Nc1nccs1)c1ccccc1` (centres undefined) has a CD50 [1] of 108 µM and an ED50 [3] of 1200 nM.

For `N#Cc1csc(NC(=S)NCCc2c(F)cccc2F)n1`, the CD50 [1] was 10 µM, the IC50 [2] was 6 nM and the ED50 [3] was 30 nM.

`Cc1cn([C@H]2C[C@H](N=[N+]=[N-])[C@@H](CO)O2)c(=O)[nH]c1=O` gave an ED50 [3] of 7 nM.

Work on `CC(Cc1ccccc1)/N=C(\S)Nc1nccs1` (centres undefined) yielded a CD50 [1] of 87 µM, an IC50 [2] of over 10000 nM and an ED50 [3] of over 10000 nM.

`S=C(NCCc1ccncc1)Nc1nccs1` gave a CD50 [1] of 113 µM, an IC50 [2] of over 10000 nM and an ED50 [3] of over 10000 nM.

Molecule `S=C(NCCc1cccnc1)Nc1nccs1` has a CD50 [1] of 83 µM, an IC50 [2] of over 10000 nM and an ED50 [3] of 6400 nM.

Molecule `S=C(NCc1ccccc1)Nc1nccs1` has a CD50 [1] of 120 µM, an IC50 [2] of 1200 nM and an ED50 [3] of over 10000 nM.

Molecule `Cn1cccc1CC/N=C(\S)Nc1nccs1` has a CD50 [1] of 143 µM, an IC50 [2] of 1900 nM and an ED50 [3] of over 10000 nM.

For `[N-]=[N+]=Nc1ccccc1CC/N=C(\S)Nc1nccs1`, the CD50 [1] was 92 µM and the ED50 [3] was 100 nM.

Molecule `FC(F)(F)c1csc(NC(=S)NCCc2ccccc2)n1` has a CD50 [1] of 9 µM, an IC50 [2] of 550 nM and an ED50 [3] of 500 nM.

Molecule `S=C(NCCCc1ccccc1)Nc1nccs1` has a CD50 [1] of over 360 µM, an IC50 [2] of 4500 nM and an ED50 [3] of over 10000 nM.

Molecule `S=C(NCCc1ccccc1)Nc1nccs1` has an IC50 [2] of 900 nM and an ED50 [3] of 1300 nM.

For `Cc1csc(NC(=S)NCCc2ccccc2)n1`, the CD50 [1] was over 360 µM, the IC50 [2] was 100 nM and the ED50 [3] was 400 nM.

In the case of `CN(CCc1ccccc1)/C(S)=N\c1nccs1`, the CD50 [1] is reported as 29 µM, the IC50 [2] is reported as over 10000 nM and the ED50 [3] is reported as over 10000 nM.

`S=C(NCCc1ccccc1)Nc1ncc(Cl)s1` gave a CD50 [1] of 15 µM, an IC50 [2] of 2400 nM and an ED50 [3] of 2700 nM.

`CCCCCCOc1cccc(CC/N=C(\S)Nc2nccs2)c1` gave a CD50 [1] of 8 µM, an IC50 [2] of over 10000 nM and an ED50 [3] of over 10000 nM.

For `COc1cccc(OC)c1CCNC(=S)Nc1nccs1`, the CD50 [1] was 37 µM, the IC50 [2] was 90 nM and the ED50 [3] was 90 nM.

In the case of `O=C(NCCc1ccccc1)Nc1nccs1`, the CD50 [1] is reported as 113 µM, the IC50 [2] is reported as over 10000 nM and the ED50 [3] is reported as over 10000 nM.

For `CC(C)c1csc(NC(=S)NCCc2ccccc2)n1`, the CD50 [1] was over 330 µM, the IC50 [2] was 200 nM and the ED50 [3] was 1300 nM.

Molecule `Fc1cccc(Cl)c1CCNC(=S)Nc1nccs1` has a CD50 [1] of 111 µM, an IC50 [2] of 6 nM and an ED50 [3] of 50 nM.

Work on `S=C(NCCc1ccccc1)Nc1cc[nH]n1` yielded a CD50 [1] of 122 µM, an IC50 [2] of over 10000 nM and an ED50 [3] of over 10000 nM.

In the case of `S=C(NCCc1ccccc1)Nc1nc2ccccc2s1`, the IC50 [2] is reported as 200 nM and the ED50 [3] is reported as 1100 nM.

Work on `N#Cc1csc(NC(=S)NCCc2ccccc2)n1` yielded an IC50 [2] of 200 nM and an ED50 [3] of 200 nM.

Molecule `COc1ccc(OC)c(CCNC(=S)Nc2nccs2)c1` has a CD50 [1] of 86 µM, an IC50 [2] of 200 nM and an ED50 [3] of 400 nM.

Work on `S=C(NCCc1ccccn1)Nc1nccs1` yielded a CD50 [1] of 76 µM, an IC50 [2] of 200 nM and an ED50 [3] of 1300 nM.

`CCCOc1cccc(CCNC(=S)Nc2nccs2)c1` showed a CD50 [1] of 75 µM, an IC50 [2] of 200 nM and an ED50 [3] of 2200 nM.

With `Fc1ccccc1CCNC(=S)Nc1nccs1` the CD50 [1] was 75 µM, the IC50 [2] was 60 nM and the ED50 [3] was 100 nM.

`Cc1ccc(NC(=S)NCCc2ccccc2)nc1` gave an IC50 [2] of 30 nM and an ED50 [3] of 150 nM.

`COc1ccccc1CCNC(=S)Nc1nccs1` gave a CD50 [1] of 102 µM, an IC50 [2] of 40 nM and an ED50 [3] of 400 nM.

In the case of `S=C(NCCc1ccccc1)Nc1ncccc1Br`, the CD50 [1] is reported as 297 µM, the IC50 [2] is reported as over 10000 nM and the ED50 [3] is reported as over 10000 nM.

Molecule `Cc1ccnc2c1NC(=O)c1cccnc1N2C1CC1` has an ED50 [3] of 150 nM.

For `CC(C)Oc1cccc(CCNC(=S)Nc2nccs2)c1`, the CD50 [1] was 16 µM, the IC50 [2] was 400 nM and the ED50 [3] was 400 nM.

With `COc1cccc(F)c1CCNC(=S)Nc1nccs1` the CD50 [1] was 51 µM, the IC50 [2] was 10 nM and the ED50 [3] was 300 nM.

Work on `CCc1csc(NC(=S)NCCc2ccccc2)n1` yielded a CD50 [1] of over 340 µM, an IC50 [2] of 600 nM and an ED50 [3] of 700 nM.

For `S=C(NCCc1cccc(Oc2ccccc2)c1)Nc1nccs1`, the CD50 [1] was 14 µM, the IC50 [2] was 1100 nM and the ED50 [3] was 2800 nM.

Work on `CCc1csc(NC(=S)NCCc2c(F)cccc2F)n1` yielded a CD50 [1] of over 305 µM, an IC50 [2] of 5.5 nM and an ED50 [3] of 80 nM.

`Fc1cccc(CCNC(=S)Nc2nccs2)c1` gave a CD50 [1] of 78 µM, an IC50 [2] of 150 nM and an ED50 [3] of 250 nM.

`CCOc1cccc(F)c1CCNC(=S)Nc1nccs1` showed a CD50 [1] of 37 µM, an IC50 [2] of 10 nM and an ED50 [3] of 200 nM.

For `S=C(NCCc1ccccc1)Nc1cnccn1`, the CD50 [1] was over 390 µM, the IC50 [2] was 3900 nM and the ED50 [3] was over 10000 nM.

`CCCCc1csc(NC(=S)NCCc2ccccc2)n1` showed a CD50 [1] of 313 µM, an IC50 [2] of 2500 nM and an ED50 [3] of 1300 nM.

`S=C(NCCc1ccco1)Nc1nccs1` gave a CD50 [1] of 89 µM, an IC50 [2] of 650 nM and an ED50 [3] of 5200 nM.

For `S=C(NCCc1ccccc1)Nc1nncs1`, the IC50 [2] was 1900 nM and the ED50 [3] was 5300 nM.

`CCOc1cccc(F)c1CCNC(=S)Nc1ccc(C)cn1` gave a CD50 [1] of 60 µM, an IC50 [2] of 4.5 nM and an ED50 [3] of 200 nM.

`O=C(O)c1csc(/N=C(\S)NCCc2ccccc2)n1` showed a CD50 [1] of over 325 µM, an IC50 [2] of over 10000 nM and an ED50 [3] of over 10000 nM.

`Cc1ccc(NC(=S)NCCc2ccccn2)nc1` showed a CD50 [1] of 73 µM, an IC50 [2] of 50 nM and an ED50 [3] of 300 nM.

`COc1ccc(CCNC(=S)Nc2nccs2)cc1` showed a CD50 [1] of 68 µM, an IC50 [2] of 350 nM and an ED50 [3] of 5500 nM.

Work on `CN(/C(S)=N/CCc1ccccc1)c1nccs1` yielded a CD50 [1] of 65 µM, an IC50 [2] of 1500 nM and an ED50 [3] of 10000 nM.

`S=C(NCCc1ccccc1Cl)Nc1nccs1` showed a CD50 [1] of 100 µM, an IC50 [2] of 600 nM and an ED50 [3] of 400 nM.

Work on `CCOc1cccc(F)c1CCNC(=S)Nc1ccc(Br)cn1` yielded a CD50 [1] of 50 µM, an IC50 [2] of 6 nM and an ED50 [3] of 20 nM.

For `CCCc1csc(NC(=S)NCCc2ccccc2)n1`, the CD50 [1] was over 330 µM, the IC50 [2] was 350 nM and the ED50 [3] was 1600 nM.

Work on `Cc1ccc(NC(=S)NCCc2c(F)cccc2F)nc1` yielded a CD50 [1] of over 325 µM, an IC50 [2] of 3 nM and an ED50 [3] of 10 nM.

`Fc1cccc(F)c1CCNC(=S)Nc1nccs1` showed a CD50 [1] of 33 µM, an IC50 [2] of 10 nM and an ED50 [3] of 20 nM.

Molecule `Fc1cccc(F)c1CCNC(=S)Nc1ccc(Br)cn1` has an IC50 [2] of 1 nM.

Work on `Fc1ccc(CCNC(=S)Nc2nccs2)cc1` yielded a CD50 [1] of 78 µM, an IC50 [2] of 1000 nM and an ED50 [3] of 3300 nM.

Molecule `[N-]=[N+]=Nc1ccccc1CCNC(=S)Nc1nccs1` has an IC50 [2] of 30 nM.

`CC(CNC(=S)Nc1nccs1)c1ccccc1` (centres undefined) gave an IC50 [2] of 450 nM.

Work on `S=C(NCCc1ccccn1)Nc1ccc(Br)cn1` yielded an ED50 [3] of 20 nM.

Work on `COc1cccc(CCNC(=S)Nc2nccs2)c1` yielded a CD50 [1] of 143 µM, an IC50 [2] of 150 nM and an ED50 [3] of 600 nM.

With `CC(C)=CCN1Cc2cc(Cl)cc3[nH]c(=S)n(c23)C[C@@H]1C` the IC50 [2] was 200 nM and the ED50 [3] was 250 nM.

`S=C(NCCc1ccccc1)Nc1ccc(Br)cn1` showed an IC50 [2] of 15 nM and an ED50 [3] of 50 nM.
